# Experimental data as given in PubChem BioAssay.
# Calls of active or inactive are those of the source.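 How the source made its calls, unless noted: active means inhibition of the reporter signal at or above 50%; inactive means inhibition below 50%.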
# Assays:
# [1] = inhibitors of TNFa-induced NFkB p65 translocation, primary screen, imaging, HUVEC, MLSMR starter and 10KST1 sets (AID 438;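 active means inhibition above 20% together with a positive visual image hit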;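 further: compound added about 3h40 before a 20 min TNFalpha stimulation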;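 on inhibition: signal is the nuclear over cytoplasmic p65 intensity ratio per well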); conditions: HUVEC TNFa-induced p65 nuclear translocation; cell count: measured here: nuclei count (cytotoxicity indicator), at 2.08 µM; inhibition: at 2 µM, stronger effect = higher value, 0% TNFa-plus-vehicle, 100% no-TNFa wells
# [2] = inhibitors of mutant huntingtin aggregation, primary screen, imaging, exon1htt(103Q)mCFP cells, high-content imaging (AID 483;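 active means visual image review flags a hit and inhibition of aggregation exceeds 20%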;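 further: compound exposure lasted 3 days before fixation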;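 on nuclei count: percent of the per-plate median nuclei count of sample wells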); conditions: exon1htt(103Q)mCFP cell line, aggregate imaging, at 2 µM; inhibition of aggregation: stronger effect = higher value; nuclei count: measured here: cell count, toxicity
# [3] = inhibitors of E-selectin induction by TNFa, primary screen, imaging, HUVEC, immunofluorescence, MLSMR starter and 10KST1 sets (AID 487;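 active means visually confirmed hit in the image check and inhibition above 20%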;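 on inhibition: signal is fraction of cell area covered by stained E-selectin grains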;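 on nuclei count: 100% = median nuclei count of all wells on the same plate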); conditions: HUVEC TNFalpha-induced E-selectin immunofluorescence imaging, at 2 µM; inhibition: stronger effect = higher value; nuclei count: measured here: cell number, toxicity
# [4] = biological target: Voltage-gated potassium channel subunit beta-2 (Rattus norvegicus) (UniProt P62483); experiment: KvBeta enzyme negative modulators, primary screen, biochemical, NADPH fluorescence (AID 622;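 active means fluorescence slope higher than the sample average by over 3 SD, cut at about -0.22 in these data, passing the limit was not always enough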;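 further: slope of raw intensity against log time taken from 70 to 1610 s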); conditions: recombinant KvBeta, 4-cyanobenzaldehyde reduction, at 10 µM, stronger effect = higher value
# Chain of Voltage-gated potassium channel subunit beta-2 (Rattus norvegicus) (P62483 whole entry, looked up): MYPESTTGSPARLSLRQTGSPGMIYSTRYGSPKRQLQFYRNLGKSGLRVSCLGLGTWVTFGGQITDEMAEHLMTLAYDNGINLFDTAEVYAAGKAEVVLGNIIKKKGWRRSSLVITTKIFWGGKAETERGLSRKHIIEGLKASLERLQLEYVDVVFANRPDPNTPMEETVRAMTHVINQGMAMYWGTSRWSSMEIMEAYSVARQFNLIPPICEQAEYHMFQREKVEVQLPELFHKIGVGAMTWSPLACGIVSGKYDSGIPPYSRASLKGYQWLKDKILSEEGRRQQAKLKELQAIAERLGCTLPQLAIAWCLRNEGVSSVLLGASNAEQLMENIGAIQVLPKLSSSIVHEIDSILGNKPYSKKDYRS
# [5] = biological target: Voltage-gated potassium channel subunit beta-2 (Rattus norvegicus) (UniProt P62483); experiment: KvBeta positive modulators, primary screen, biochemical, NADPH fluorescence (AID 623;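 active means NADPH fluorescence slope more negative than the mean of all samples by about 3 SD, 99.7% confidence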;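 further: fluorescence intensity change per second fitted from 20 to 320 s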); conditions: Recombinant KvBeta, NADPH fluorescence decrease slope, 10 min; at 10 µM; stronger effect = lower value
# [6] = biological target: Muscarinic acetylcholine receptor M4 (Homo sapiens) (UniProt P08173); experiment: compounds altering M4/GIRK thallium flux, either direction, primary screen, M4 allosteric agonist project, cell-based, HEK293 M4/GIRK, BTC-AM (AID 625;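 active means fluorescence slope after compound addition differing from the mean of all tested samples at 99.7% confidence, mostly higher but some lower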;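 further: thallium influx through GIRK channels coupled to M4 in HEK293 cells with BTC-AM dye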); conditions: at 10 µM, actives lie on both sides
# Chain of Muscarinic acetylcholine receptor M4 (Homo sapiens) (P08173 whole entry, looked up): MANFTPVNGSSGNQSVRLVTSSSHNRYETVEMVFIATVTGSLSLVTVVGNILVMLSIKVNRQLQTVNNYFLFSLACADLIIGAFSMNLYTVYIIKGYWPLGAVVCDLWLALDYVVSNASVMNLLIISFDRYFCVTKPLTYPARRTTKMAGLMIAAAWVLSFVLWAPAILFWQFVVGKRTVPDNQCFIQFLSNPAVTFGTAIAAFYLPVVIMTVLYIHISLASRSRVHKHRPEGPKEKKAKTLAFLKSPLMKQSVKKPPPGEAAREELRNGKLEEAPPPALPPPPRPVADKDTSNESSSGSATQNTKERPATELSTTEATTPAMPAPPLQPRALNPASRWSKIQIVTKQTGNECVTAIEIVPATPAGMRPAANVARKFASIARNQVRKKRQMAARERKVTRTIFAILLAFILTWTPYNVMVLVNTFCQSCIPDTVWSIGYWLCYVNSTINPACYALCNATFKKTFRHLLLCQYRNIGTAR
# Outline: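 Material: HEK293 cells with M4 receptor and GIRK channels; Times: cells overnight at 37 °C, BTC-AM loading 1 h, reads 2 min total; Technique: kinetic BTC-AM fluorescence sampled at 1 Hz, 10 s pre-addition baseline; Read-out basis: slope over 15–24 s of trace normalized to starting intensity; Controls: carbachol positive, DMSO negative.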
# [7] = inhibitors of Sendai virus-induced IRF3 signaling, primary screen, TLR/RLR signaling modifier project, cell-based, Sendai virus stimulus, luciferase, 10K MLSCN set (AID 602276;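 active means inhibition at or above 50% at 10 µM; inactive means inhibition below 50%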;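 further: firefly luciferase from ISG56 promoter only with Renilla not read in this screen; 0% = Sendai virus plus DMSO and 100% = medium plus DMSO without virus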); conditions: HEK293 RL24 IRF3 luciferase reporter, at 10 µM, stronger effect = higher value
# [8] = inhibitors of poly I:C-induced TLR3 signaling, primary screen, cell-based, poly I:C stimulus, luciferase, 10K MLSCN set (AID 602277); conditions: HEK293-TLR3 RL24 IRF3 luciferase reporter, at 10 µM, stronger effect = higher value
SMILES,cell count [1],inhibition [1],inhibition of aggregation [2],nuclei count [2],inhibition [3],nuclei count [3],fluorescence slope [4],NADPH fluorescence slope [5],fluorescence slope [6],inhibition [7],inhibition [8]
CCOc1ccccc1NC(=O)C1CCCN1C(=O)OCc1ccccc1 (stereo not drawn),438,6% (inactive),-8.5% (inactive),103%,-406% (inactive),152%,-0.544 (inactive),-4.2e-05 (inactive),0.0063 (inactive),4.99% (inactive),7.18% (inactive)
CCSC1(SCC)N=C(N)C2(C#N)C(c3ccccc3)NC(C)=C(C)C12C#N (stereo not drawn),422,2% (inactive),13.7% (inactive),108%,-15.4% (inactive),120%,-0.401 (inactive),-1.2e-05 (inactive),0.00608 (inactive),7.48% (inactive),17.3% (inactive)
c1cncc(-c2nnc(SCCSc3nnc(-c4cccnc4)o3)o2)c1,301,-10% (inactive),20.4% (inactive),75.6%,11.1% (inactive),122%,-0.345 (inactive),-7.7e-06 (inactive),0.00585 (inactive),14.3% (inactive),20.3% (inactive)
CCS(=O)(=O)Nc1ccc(C(=O)CC2(O)C(=O)Nc3ccccc32)cc1 (stereo not drawn),602,-11.9% (inactive),-19.6% (inactive),110%,11.8% (inactive),107%,-0.521 (inactive),0.000137 (inactive),0.00663 (inactive),14.3% (inactive),18.7% (inactive)
Cc1ccc(Cn2ncc3c(NCCCN4CCOCC4)ncnc32)cc1,642,-14.6% (inactive),13.9% (inactive),84.8%,-8.1% (inactive),98.3%,-0.568 (inactive),-1.3e-05 (inactive),0.00555 (inactive),22.3% (inactive),11.4% (inactive)
CCOc1ccccc1C1CC(=O)NC(SCC)=C1C#N (stereo not drawn),465,-13% (inactive),18.7% (inactive),84.4%,-10% (inactive),130%,-0.326 (inactive),-7.3e-05 (inactive),0.00457 (inactive),9.15% (inactive),17.5% (inactive)
Cc1ccccc1-c1nc(CN2CCC(C(=O)NCCCN3CCCC3)CC2)c(C)o1,223,0% (inactive),-91.5% (inactive),101%,25.4% (inactive),94.2%,-0.553 (inactive),7.2e-05 (inactive),0.00435 (inactive),-136% (inactive),56.5% (active)
COc1cccc(C(=O)Nc2cc(NC(=O)c3ccco3)ccc2OC)c1,406,10.9% (inactive),24.4% (inactive),88.1%,17.3% (inactive),98.6%,-0.572 (inactive),-3.4e-05 (inactive),0.00583 (inactive),19.4% (inactive),4.19% (inactive)
CCC(=O)Nc1cccc(Br)c1,323,2.9% (inactive),17.6% (inactive),99.7%,-38.1% (inactive),123%,-0.541 (inactive),-6e-05 (inactive),0.0051 (inactive),-18.4% (inactive),-1.97% (inactive)
CCOC(=O)c1ccc(N2C(=O)C3CC=CCC3C2=O)cc1 (stereo not drawn),640,-6.3% (inactive),-0.1% (inactive),104%,40.6% (inactive),101%,-0.545 (inactive),-1.8e-05 (inactive),0.00473 (inactive),1.51% (inactive),-1.14% (inactive)
CCCN(CCO)Cc1cccc(Br)c1,492,-1.1% (inactive),7.9% (inactive),93.6%,-109% (inactive),109%,-0.437 (inactive),2.5e-05 (inactive),0.00547 (inactive),14.5% (inactive),19.3% (inactive)
O=C(Nc1nnc(C2CCCCC2)s1)c1cccs1,511,-8.1% (inactive),-2.9% (inactive),108%,-77.2% (inactive),121%,-0.437 (inactive),-2.3e-05 (inactive),0.00416 (inactive),-37.9% (inactive),-113% (inactive)
CC(=O)N1C(=O)N(C)C2C1N(C(C)=O)C(=O)N2C (stereo not drawn),395,5.4% (inactive),7.3% (inactive),96.4%,-4.1% (inactive),98.6%,-0.574 (inactive),-5e-05 (inactive),0.00666 (inactive),11.1% (inactive),16.5% (inactive)
O=C(c1cccs1)N1CCc2ccccc21,335,-3.8% (inactive),5% (inactive),104%,-59.6% (inactive),111%,-0.511 (inactive),-5e-05 (inactive),0.00554 (inactive),-42% (inactive),-100% (inactive)
COC(=O)Cc1csc(N)n1,743,10% (inactive),15% (inactive),109%,-54.5% (inactive),122%,-0.529 (inactive),2.5e-05 (inactive),0.00536 (inactive),12.4% (inactive),22.3% (inactive)
CC(C)N(C=O)C1(C(=O)NC2CCCCC2)CCCCC1,584,-6.3% (inactive),15.2% (inactive),114%,-9.4% (inactive),113%,-0.551 (inactive),-4.6e-06 (inactive),0.00567 (inactive),10.2% (inactive),13.5% (inactive)
CCCOc1ccc(/C(O)=C2/C(=O)C(=O)N(CCCOC)C2c2ccncc2)cc1 (stereo not drawn),593,5.8% (inactive),4% (inactive),97.6%,1.9% (inactive),108%,-0.29 (inactive),-6.1e-05 (inactive),0.00606 (inactive),13.1% (inactive),2.66% (inactive)
Cc1cc(NC(=O)Cn2cnc3c(cnn3C(C)(C)C)c2=O)no1,645,1.1% (inactive),-5.1% (inactive),113%,7% (inactive),102%,-0.573 (inactive),-3.1e-05 (inactive),0.00541 (inactive),-18.6% (inactive),-0.822% (inactive)
N#Cc1cnc2sc3ccccc3n2c1=N,332,-12.6% (inactive),5.1% (inactive),119%,-14.8% (inactive),106%,-0.554 (inactive),7.2e-06 (inactive),0.00378 (inactive),-9.74% (inactive),-37.6% (inactive)
CCOc1ccccc1N1CCN(S(=O)(=O)c2cccc3nsnc23)CC1,453,3.9% (inactive),-10.4% (inactive),94%,-6.6% (inactive),106%,-0.472 (inactive),2.9e-06 (inactive),0.00356 (inactive),22.8% (inactive),18.5% (inactive)
COc1ccccc1-n1cnc(N)c1C(C)=O,675,-9.1% (inactive),-12.9% (inactive),105%,-12.3% (inactive),110%,-0.586 (inactive),-5.1e-05 (inactive),0.00353 (inactive),6.44% (inactive),5.79% (inactive)
CC(=O)NCCn1c(SCC(=O)NCC2CCCO2)nc2ccccc2c1=O (stereo not drawn),515,-8.5% (inactive),4.3% (inactive),110%,21.7% (inactive),103%,-0.471 (inactive),5.6e-05 (inactive),0.00516 (inactive),3.29% (inactive),12.9% (inactive)
Cc1ccc(C)c(N2C(=O)CN=C2Nc2ccccc2Cl)c1,441,14.6% (inactive),0.8% (inactive),96.7%,18.2% (inactive),113%,-0.577 (inactive),-4.1e-05 (inactive),0.00593 (inactive),13% (inactive),24.3% (inactive)
COC(=O)C(C)Sc1nc2c(c(=O)n(C)c(=O)n2C)n1Cc1cccc(C)c1 (stereo not drawn),474,3.8% (inactive),-2.4% (inactive),99.3%,-27.3% (inactive),117%,-0.553 (inactive),-3.9e-05 (inactive),0.00598 (inactive),18.9% (inactive),26.2% (inactive)
Cc1cc(NC(=O)C23CCC(C)(c4nc5cc(Cl)c(Cl)cc5nc42)C3(C)C)no1 (stereo not drawn),409,4.3% (inactive),7.4% (inactive),104%,-116% (inactive),92.1%,-0.577 (inactive),-4.4e-05 (inactive),0.00686 (inactive),12.2% (inactive),15.9% (inactive)
COC(=O)c1ccccc1NC(=O)Cn1c(-c2nonc2N)nc2ccccc21,363,5.8% (inactive),-2.5% (inactive),1.9%,-162% (inactive),102%,-0.537 (inactive),-5.1e-05 (inactive),0.00504 (inactive),47.8% (inactive),30% (inactive)
COC(=O)c1cccc(NC(=O)C2COc3ccccc3O2)c1C (stereo not drawn),349,-3.3% (inactive),13.6% (inactive),102%,-10.1% (inactive),96.5%,-0.508 (inactive),-1.7e-05 (inactive),0.0049 (inactive),-2.98% (inactive),-15.7% (inactive)
CCOc1ccc(Cl)cc1S(=O)(=O)N1CCCC1,208,1.4% (inactive),0.2% (inactive),101%,-46.5% (inactive),122%,-0.453 (inactive),2.4e-05 (inactive),0.00537 (inactive),17% (inactive),15.8% (inactive)
